Source: ChEMBL document CHEMBL5154931, “Structure-Activity Relationships of 8-Hydroxyquinoline-Derived Mannich Bases with Tertiary Amines Targeting Multidrug-Resistant Cancer” (J Med Chem, 2022)

Key:
Type in all cases: functional
[1] = Selectivity ratio of IC50 for cytotoxicity against human A-431 cells assessed as cell growth inhibition to IC50 for cytotoxicity against human A-431 cells expressing ABCB1 assessed as cell growth inhibition
MES-SA [2] = assay: Cytotoxicity against human MES-SA cells assessed as cell growth inhibition incubated for 72 hrs by PrestoBlue reagent based cell viability assay
Method in brief: (§1)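 MES-SA and doxorubicin-selected MES-SA/Dx5 cells in DMEM with 10% FBS, 5 mmol/L glutamine, penicillin/streptomycin; 5000 cells/well attached 24 h, serial compound dilutions for 72 h, with or without 1 μM tariquidar. 5% PrestoBlue added after supernatant removal, 1 h at 37 °C, read ex 555/em 585 nm. Mean IC50 with SD, 2–53 independent assays.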

MES-SA/Dx5 [3] = assay: Cytotoxicity against multidrug resistance human MES-SA/Dx5 cells assessed as cell growth inhibition incubated for 72 hrs by PrestoBlue reagent based cell viability assay; settings: MES-SA/Dx5, 72 h; method in brief: as §1
[4] = Selectivity ratio of IC50 for cytotoxicity against human MES-SA cells assessed as cell growth inhibition to IC50 for cytotoxicity against multidrug resistance human MES-SA/Dx5 cells assessed as cell growth inhibition
[5] = Selectivity ratio of IC50 for cytotoxicity against human MES-SA cells assessed as cell growth inhibition in presence of P-gp inhibitor Tariquidar to IC50 for cytotoxicity against multidrug resistance human MES-SA/Dx5 cells assessed as cell growth inhibition in presence of P-gp inhibitor Tariquidar
MES-SA [6] = assay: Cytotoxicity against human MES-SA cells assessed as cell growth inhibition incubated for 72 hrs in presence of P-gp inhibitor Tariquidar by PrestoBlue reagent based cell viability assay; method in brief: as §1
MES-SA/Dx5 [7] = assay: Cytotoxicity against multidrug resistance human MES-SA/Dx5 cells assessed as cell growth inhibition incubated for 72 hrs in presence of P-gp inhibitor Tariquidar by PrestoBlue reagent based cell viability assay; settings: MES-SA/Dx5, 72 h; method in brief: as §1
A-431 [8] = assay: Cytotoxicity against human A-431 cells assessed as cell growth inhibition after 72 hrs by PrestoBlue reagent based cell viability assay; settings: A-431, 72 h
Method in brief: (§2)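 A431 and retrovirally P-gp (ABCB1)-transduced A431 cells kept in supplemented DMEM; 5000 cells/well attached 24 h, then serial compound dilutions for 72 h. Medium removed, 5% PrestoBlue (resazurin) added, 1 h at 37 °C, fluorescence ex 555/em 585 nm.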

A-431 [9] = assay: Cytotoxicity against human A-431 cells expressing ABCB1 assessed as cell growth inhibition incubated for 72 hrs by PrestoBlue reagent based cell viability assay; settings: A-431, 72 h; method in brief: as §2

SMILES	Ratio IC50 [1]	Ratio IC50 [4]	Ratio IC50 [5]	further results
Cc1ccccc1N1CCN(Cc2ccc(O)c3ncccc23)CC1	0.7			
Oc1ccccc1CN1CCNCC1				IC50 (MES-SA [2]; read-out: IC50): > 100 µM; IC50 (MES-SA/Dx5 [3]; read-out: IC50): > 100 µM
Oc1c(C(c2ccccn2)N2CCOCC2)cc(Cl)c2cccnc12 (stereo unspecified)		1.6		
COCc1cc(CN2CCOCC2)c(O)c2ncccc12	2.8	1.7	1.1	
CCN1CCN(C(c2cc(Cl)c3cccnc3c2O)N2CCCC2)CC1 (stereo unspecified)	1.7	2.8	1.3	IC50 (MES-SA [6]; read-out: pIC50 (converted)): 3.31 µM; IC50 (MES-SA [2]; read-out: pIC50 (converted)): 3.31 µM; IC50 (MES-SA/Dx5 [3]; read-out: pIC50 (converted)): 1.17 µM; IC50 (MES-SA/Dx5 [7]): 2.45 µM; IC50 (A-431 [8]): 8.71 µM; IC50 (A-431 [9]): 5.13 µM
CC1CCN(Cc2cc(COC(C)C)c3cccnc3c2O)CC1	4.1			
COCc1cc(CN2CCN(c3ccccc3)CC2)c(O)c2ncccc12	3.9	2.2		
Oc1c(CN2CCc3ccccc3C2)ccc2cccnc12	2		1.5	IC50 (MES-SA [6]; read-out: IC50): 2.59 µM
CCN1CCN(C(c2cccnc2)c2ccc3cccnc3c2O)CC1 (stereo unspecified)		2.1	1	
Oc1c(C(c2ccncc2)N2CCOCC2)ccc2cccnc12 (stereo unspecified)			1.4	
Oc1c(CN2CCCC2)ccc2cccnc12	5.2			
CCN1CCN(C(c2cccnc2)c2cc(Cl)c3cccnc3c2O)CC1 (stereo unspecified)		0.9		
Oc1c(C(c2ccccn2)N2CCCCC2)cc(Cl)c2cccnc12 (stereo unspecified)	2.1		2.5	
Oc1ccc(CN2CCCC2)c2cccnc12		1.5		
Oc1ccc(CN2CCOCC2)c2cccnc12		0.7		
CN1CCN(C(c2ccccn2)c2cc(Cl)c3cccnc3c2O)CC1 (stereo unspecified)	2.8	1.2		
CCOC(=O)C1CCN(Cc2cc(Cl)c3cccnc3c2O)CC1	4.1			
COCc1cc(CN2CCCC2)c(O)c2ncccc12	13.1		3	
Oc1c(C(c2cccs2)N2CCCCC2)ccc2cccnc12 (stereo unspecified)		0.8		
Oc1c(CN2CCN(c3ccccc3)CC2)cc(Cl)c2cccnc12	1.3	6		
Oc1c(CN2CCOCC2)cc(Br)c2cccnc12	3.1	2.5	1.5	
CCOCc1cc(CN2CCCC2)c(O)c2ncccc12	6		1.7	
CCCOCc1cc(CN2CCCCC2)c(O)c2ncccc12	4.6		1.5	
CC(C)OCc1cc(CN2CCCCC2)c(O)c2ncccc12	3.9		1.3	

SMILES	Ratio IC50 [1]	Ratio IC50 [4]	Ratio IC50 [5]	further results
Oc1c(C(c2ccccc2)N2CCCCC2)cc(Cl)c2cccnc12 (stereo unspecified)		1.1		
CN1CCN(Cc2cnc3ccccc3c2O)CC1		1.99		
CCN1CCN(Cc2ccc(O)c3ncccc23)CC1		0.8		
Oc1c(C(c2cccs2)N2CCOCC2)cc(Cl)c2cccnc12 (stereo unspecified)		0.6		
CCOCc1cc(CN2CCCCC2)c(O)c2ncccc12	6			
COCc1cc(CN2CCN(C)CC2)c(O)c2ncccc12	2.9			
Oc1c(CN2CCCCCC2)cc(Cl)c2cccnc12	2.1		1.3	
Oc1c(CN2CCCCC2)ccc2cccnc12	4.1			
CCOCc1cc(CN2CCC(C)CC2)c(O)c2ncccc12	5		1.5	
CCOCc1cc(CN2CCOCC2)c(O)c2ncccc12	4.1	1.9		
CC(C)OCc1cc(CN2CCOCC2)c(O)c2ncccc12	2.5			
CN1CCN(C(c2cccnc2)c2ccc3cccnc3c2O)CC1 (stereo unspecified)		1.5		
Oc1c(CN2CCN(c3ccccn3)CC2)cc(Cl)c2cccnc12	1.2			
CCCOCc1cc(CN2CCN(C)CC2)c(O)c2ncccc12	3		1.7	
Oc1cccc2cccnc12 [OXYQUINOLINE]			2.3	
CCN1CCN(C(c2ccccn2)c2cc(Cl)c3cccnc3c2O)CC1 (stereo unspecified)		1.2		
COCc1cc(CN2CCCCC2)c(O)c2ncccc12	6.3		1.3	
Oc1c(C(c2ccccn2)N2CCOCC2)ccc2cccnc12 (stereo unspecified)		1.6		
Oc1c(CN2CCCCC2)cc(Cl)c2cccnc12	3.9			
Oc1c(C(c2cccnc2)N2CCCC2)ccc2cccnc12 (stereo unspecified)		1.8		
Oc1c(C(c2ccccn2)N2CCCC2)cc(Cl)c2cccnc12 (stereo unspecified)	3.7			
Oc1c(C(c2ccccc2)N2CCOCC2)ccc2cccnc12 (stereo unspecified)		1.8		
CCOCc1cc(CN2CCN(C)CC2)c(O)c2ncccc12	2.9		1.3	
CCOCc1cc(CN2CCN(c3ccccc3)CC2)c(O)c2ncccc12	3.1		1.5	

SMILES	Ratio IC50 [1]	Ratio IC50 [4]	Ratio IC50 [5]	further results
CCN(CC)Cc1ccc2cccnc2c1O	2.7			
Oc1c(CN2CCCCC2)cc(Br)c2cccnc12	3.2	10.8		
Oc1c(C(c2cccnc2)N2CCOCC2)cc(Cl)c2cccnc12 (stereo unspecified)		1.6		
Oc1ccc(CN2CCN(c3ccccc3)CC2)c2cccnc12		0.9		
Oc1c(CN2CCCC2)cc(Cl)c2cccnc12	3.8			
CC1CCN(Cc2cc(Cl)c3cccnc3c2O)CC1	6.1			
CCN1CCN(C(c2cccs2)c2ccc3cccnc3c2O)CC1 (stereo unspecified)		0.6		
Oc1c(C(c2ccccn2)N2CCCC2)ccc2cccnc12 (stereo unspecified)	4.4			
CN1CCN(Cc2ccc3cccnc3c2O)CC1	2.3			
CN1CCN(C(c2cccs2)c2ccc3cccnc3c2O)CC1 (stereo unspecified)		0.8		
COCc1cc(CN2CCC(C)CC2)c(O)c2ncccc12	6.1		1.4	
CCN(CC)Cc1cc(Cl)c2cccnc2c1O	6.2			
Oc1c(CN2CCN(c3ccc(F)cc3)CC2)cc(Cl)c2cccnc12	1.3			
CC(C)OCc1cc(CN2CCN(c3ccccc3)CC2)c(O)c2ncccc12	3.9	4.3	1.5	
CN1CCN(Cc2cc(Cl)c3cccnc3c2O)CC1	2.3			
Oc1ccc(CN2CCCCCC2)c2cccnc12		1.2		
CN1CCN(C(c2ccncc2)c2ccc3cccnc3c2O)CC1 (stereo unspecified)			1.6	
CCCOCc1cc(CN2CCN(c3ccccc3)CC2)c(O)c2ncccc12	2.4		1.7	
CCCCOCc1cc(CN2CCN(C)CC2)c(O)c2ncccc12	2.4			
Oc1c(C(c2ccncc2)N2CCCC2)ccc2cccnc12 (stereo unspecified)		1.6		
Oc1c(C(c2ccncc2)N2CCCCC2)ccc2cccnc12 (stereo unspecified)	7.8	1.9		
Cc1ccc(C(c2cc(Cl)c3cccnc3c2O)N2CCCC2)cc1 (stereo unspecified)		2.3		
Oc1c(CN2CCCC2)cc(Br)c2cccnc12	2.9	9.8	1.5	IC50 (MES-SA/Dx5 [7]): 2.69 µM
